Measurements reported in ChEMBL document CHEMBL4689842, “EUbOPEN Chemogenomics Library wave 1” (2021).

Assays:
Format in all cases: toxicity, cell-based
Fibroblast = assay: Incucyte cell viability with human fibroblast; settings: 10 µM, compound concentration 10 uM; note: filed as whole numbers so only -1 and 0 and 1 occur
U2OS [1] = assay: Incucyte cell viability with U2OS; settings: human, 10 µM, compound concentration 10 uM; note: filed as whole numbers so only -1 and 0 and 1 occur
HEK-293T = assay: Incucyte cell viability with HEK293T; settings: human, 10 µM, compound concentration 10 uM; note: filed as whole numbers so only -1 and 0 and 1 occur
U2OS [2] = assay: Multiplex assay against U2OS; settings: human
In short: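 Four dyes were applied at seeding to live cells: Hoechst33342, BioTracker Green Microtubule Cytoskeleton Dye, MitoTracker Red and Annexin V Alexa Fluor 680. Imaging after compound addition used a CQ1 microscope at 37°C and 5% CO2. CellPathfinder machine-learning gating then sorted cells into Hoechst high-intensity objects or normal cells, normal cells into healthy, pyknosed or fragmented nuclei, and pyknosed cells into mitotic or apoptotic, with tubulin, mitochondrial-mass and membrane-permeability phenotypes given as per cents of healthy-nucleus cells.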

[3] = 0 h, replicate number 1, timepoint 0 hours
[4] = 6 h, replicate number 1, timepoint 6 hours
[5] = 12 h, replicate number 1, timepoint 12 hours
[6] = 18 h, replicate number 1, timepoint 18 hours
[7] = 24 h, replicate number 1, timepoint 24 hours
[8] = 12 h, 1 µM, compound concentration 1 uM, replicate 1
[9] = 12 h, 1 µM, compound concentration 1 uM, replicate 2
[10] = 12 h, 10 µM, compound concentration 10 uM, replicate 1
[11] = 12 h, 10 µM, compound concentration 10 uM, replicate 2
[12] = 24 h, 1 µM, compound concentration 1 uM, replicate 1
[13] = 24 h, 1 µM, compound concentration 1 uM, replicate 2
[14] = 24 h, 10 µM, compound concentration 10 uM, replicate 1
[15] = 24 h, 10 µM, compound concentration 10 uM, replicate 2

Structure (SMILES): CCOc1cc2ncc(C#N)c(Nc3ccc(OCc4cccc(F)c4)c(Cl)c3)c2cc1NC(=O)/C=C/CN(C)C [HKI-357]
- Growth Rate (Fibroblast; [3]): 0
- Growth Rate (Fibroblast; [4]): 0
- Growth Rate (Fibroblast; [5]): 0
- Growth Rate (Fibroblast; [6]): 0
- Growth Rate (Fibroblast; [7]): 0
- Growth Rate (U2OS [1]; 0 h, replicate number 2, timepoint 0 hours): 0
- Growth Rate (U2OS [1]; [4]): 0
- Growth Rate (U2OS [1]; [5]): 0
- Growth Rate (U2OS [1]; [6]): 0
- Growth Rate (U2OS [1]; [7]): 0
- Growth Rate (HEK-293T; [3]): 0
- Growth Rate (HEK-293T; [4]): 0
- Growth Rate (HEK-293T; [5]): 0
- Growth Rate (HEK-293T; [6]): 0
- Growth Rate (HEK-293T; [7]): 0
- Population Apoptotic (%) (U2OS [2]; [8]): 58%
- Population Fragmented Nuclei (%) (U2OS [2]; [8]): 5%
- Population Healthy Nuclei (%) (U2OS [2]; [8]): 86%
- Population Hoechst High Intensity Objects (%) (U2OS [2]; [8]): 1%
- Population Membrane Permeable-Phenotype (%) (U2OS [2]; [8]): 21%
- Population Mitochondria Different-Phenotype (%) (U2OS [2]; [8]): 12%
- Population Mitotic Cells (%) (U2OS [2]; [8]): 41%
- Population Normal (%) (U2OS [2]; [8]): 98%
- Population Pyknosed Nuclei (%) (U2OS [2]; [8]): 8%
- Population Tubulin-Different-Phenotype (%) (U2OS [2]; [8]): 14%
- Total Cell Count (U2OS [2]; [8]): 156
- Population Apoptotic (%) (U2OS [2]; [9]): 25%
- Population Fragmented Nuclei (%) (U2OS [2]; [9]): 11%
- Population Healthy Nuclei (%) (U2OS [2]; [9]): 84%
- Population Hoechst High Intensity Objects (%) (U2OS [2]; [9]): 16%
- Population Membrane Permeable-Phenotype (%) (U2OS [2]; [9]): 19%
- Population Mitochondria Different-Phenotype (%) (U2OS [2]; [9]): 25%
- Population Mitotic Cells (%) (U2OS [2]; [9]): 75%
- Population Normal (%) (U2OS [2]; [9]): 83%
- Population Pyknosed Nuclei (%) (U2OS [2]; [9]): 4%
- Population Tubulin-Different-Phenotype (%) (U2OS [2]; [9]): 21%
- Total Cell Count (U2OS [2]; [9]): 141
- Population Apoptotic (%) (U2OS [2]; [10]): 56%
- Population Fragmented Nuclei (%) (U2OS [2]; [10]): 13%
- Population Healthy Nuclei (%) (U2OS [2]; [10]): 69%
- Population Hoechst High Intensity Objects (%) (U2OS [2]; [10]): 5%
- Population Membrane Permeable-Phenotype (%) (U2OS [2]; [10]): 43%
- Population Mitochondria Different-Phenotype (%) (U2OS [2]; [10]): 33%
- Population Mitotic Cells (%) (U2OS [2]; [10]): 43%
- Population Normal (%) (U2OS [2]; [10]): 94%
- Population Pyknosed Nuclei (%) (U2OS [2]; [10]): 16%
- Population Tubulin-Different-Phenotype (%) (U2OS [2]; [10]): 95%
- Total Cell Count (U2OS [2]; [10]): 210
- Population Apoptotic (%) (U2OS [2]; [11]): 69%
- Population Fragmented Nuclei (%) (U2OS [2]; [11]): 20%
- Population Healthy Nuclei (%) (U2OS [2]; [11]): 65%
- Population Hoechst High Intensity Objects (%) (U2OS [2]; [11]): 12%
- Population Membrane Permeable-Phenotype (%) (U2OS [2]; [11]): 31%
- Population Mitochondria Different-Phenotype (%) (U2OS [2]; [11]): 39%
- Population Mitotic Cells (%) (U2OS [2]; [11]): 30%
- Population Normal (%) (U2OS [2]; [11]): 87%
- Population Pyknosed Nuclei (%) (U2OS [2]; [11]): 13%
- Population Tubulin-Different-Phenotype (%) (U2OS [2]; [11]): 88%
- Total Cell Count (U2OS [2]; [11]): 119
- Population Apoptotic (%) (U2OS [2]; [12]): 32%
- Population Fragmented Nuclei (%) (U2OS [2]; [12]): 7%
- Population Healthy Nuclei (%) (U2OS [2]; [12]): 82%
- Population Hoechst High Intensity Objects (%) (U2OS [2]; [12]): 2%
- Population Membrane Permeable-Phenotype (%) (U2OS [2]; [12]): 23%
- Population Mitochondria Different-Phenotype (%) (U2OS [2]; [12]): 16%
- Population Mitotic Cells (%) (U2OS [2]; [12]): 67%
- Population Normal (%) (U2OS [2]; [12]): 97%
- Population Pyknosed Nuclei (%) (U2OS [2]; [12]): 10%
- Population Tubulin-Different-Phenotype (%) (U2OS [2]; [12]): 17%
- Total Cell Count (U2OS [2]; [12]): 172
- Population Apoptotic (%) (U2OS [2]; [13]): 45%
- Population Fragmented Nuclei (%) (U2OS [2]; [13]): 9%
- Population Hoechst High Intensity Objects (%) (U2OS [2]; [13]): 7%
- Population Membrane Permeable-Phenotype (%) (U2OS [2]; [13]): 10%
- Population Mitochondria Different-Phenotype (%) (U2OS [2]; [13]): 23%
- Population Mitotic Cells (%) (U2OS [2]; [13]): 54%
- Population Normal (%) (U2OS [2]; [13]): 92%
- Population Pyknosed Nuclei (%) (U2OS [2]; [13]): 8%
- Population Tubulin-Different-Phenotype (%) (U2OS [2]; [13]): 27%
- Total Cell Count (U2OS [2]; [13]): 154
- Population Apoptotic (%) (U2OS [2]; [14]): 84%
- Population Fragmented Nuclei (%) (U2OS [2]; [14]): 8%
- Population Healthy Nuclei (%) (U2OS [2]; [14]): 68%
- Population Hoechst High Intensity Objects (%) (U2OS [2]; [14]): 4%
- Population Membrane Permeable-Phenotype (%) (U2OS [2]; [14]): 32%
- Population Mitochondria Different-Phenotype (%) (U2OS [2]; [14]): 58%
- Population Mitotic Cells (%) (U2OS [2]; [14]): 15%
- Population Normal (%) (U2OS [2]; [14]): 95%
- Population Pyknosed Nuclei (%) (U2OS [2]; [14]): 23%
- Population Tubulin-Different-Phenotype (%) (U2OS [2]; [14]): 81%
- Total Cell Count (U2OS [2]; [14]): 272
- Population Apoptotic (%) (U2OS [2]; [15]): 86%
- Population Healthy Nuclei (%) (U2OS [2]; [15]): 74%
- Population Hoechst High Intensity Objects (%) (U2OS [2]; [15]): 12%
- Population Membrane Permeable-Phenotype (%) (U2OS [2]; [15]): 23%
- Population Mitochondria Different-Phenotype (%) (U2OS [2]; [15]): 69%
- Population Mitotic Cells (%) (U2OS [2]; [15]): 13%
- Population Normal (%) (U2OS [2]; [15]): 87%
- Population Pyknosed Nuclei (%) (U2OS [2]; [15]): 17%
- Population Tubulin-Different-Phenotype (%) (U2OS [2]; [15]): 84%
- Total Cell Count (U2OS [2]; [15]): 141
